Rows were chosen to be rich in hits. Some 3.8% of all compounds tested hit in one or more screens of this group.
TMEM16A inh = blocks the mouse calcium-activated chloride channel TMEM16A. Q8BHY3. HEK293 TMEM16A/YFP iodide influx fluorescence, ionomycin. normalized B-score (activity score, 25-100; higher = stronger inhibition) at 10 µM. 310,000 compounds, 1.2% hits. AID 588511;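 active means ratio plate-corrected score three or more library SD toward inhibition, starting fluorescence score within five deviations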;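 further: score derived from kinetic fluorescence span divided by baseline fluorescence per well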
Target sequence (Q8BHY3 whole entry, looked up): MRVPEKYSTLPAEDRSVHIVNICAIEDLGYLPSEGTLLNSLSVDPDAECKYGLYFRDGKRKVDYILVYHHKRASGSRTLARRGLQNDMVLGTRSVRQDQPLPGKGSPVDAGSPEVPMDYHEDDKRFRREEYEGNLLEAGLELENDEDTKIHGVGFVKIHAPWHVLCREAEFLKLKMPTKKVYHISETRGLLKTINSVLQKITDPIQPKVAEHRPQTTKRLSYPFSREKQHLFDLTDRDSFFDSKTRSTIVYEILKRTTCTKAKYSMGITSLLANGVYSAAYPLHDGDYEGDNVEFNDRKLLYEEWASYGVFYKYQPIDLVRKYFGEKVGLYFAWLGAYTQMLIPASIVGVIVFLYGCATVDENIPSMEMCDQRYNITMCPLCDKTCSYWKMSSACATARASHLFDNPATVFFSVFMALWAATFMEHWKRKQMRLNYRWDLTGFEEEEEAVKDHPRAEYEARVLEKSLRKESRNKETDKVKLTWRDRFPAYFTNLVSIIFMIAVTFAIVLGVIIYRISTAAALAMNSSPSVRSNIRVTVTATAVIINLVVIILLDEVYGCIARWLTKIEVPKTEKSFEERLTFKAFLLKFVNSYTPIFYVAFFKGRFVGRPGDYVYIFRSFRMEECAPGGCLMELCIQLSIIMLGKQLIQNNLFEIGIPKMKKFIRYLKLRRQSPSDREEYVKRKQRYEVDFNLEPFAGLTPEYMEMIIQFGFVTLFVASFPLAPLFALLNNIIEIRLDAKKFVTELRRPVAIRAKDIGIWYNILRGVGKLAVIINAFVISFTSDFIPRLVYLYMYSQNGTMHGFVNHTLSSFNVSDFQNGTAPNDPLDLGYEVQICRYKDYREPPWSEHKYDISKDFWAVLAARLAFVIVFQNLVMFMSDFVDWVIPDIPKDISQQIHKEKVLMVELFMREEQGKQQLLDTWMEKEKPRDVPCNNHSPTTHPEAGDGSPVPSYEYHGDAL
Beta cell apopt = beta cell apoptosis inhibition; AID 435005; INS-1E cytokine-induced death, ATP luminescence, 48 h; percent of positive-control rescue, neutral wells zero; 300,000 compounds, 0.8% hits; protection from apoptosis, % (concentration not given with the values);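 active means Every replicate reaches about 75%, or at least half do and their mean reaches it too, limit read from the data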;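 further: 0% = cytokine-treated negative control wells and 100% = positive control rescue; higher means more ATP so stronger rescue from cytokine killing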
CSC inhib = blocks cancer stem cells; inhibition, % at 7.5 µM; AID 2717; cancer stem cell-like cells viability, luminescence; 300,000 compounds, 1.1% hits; in the data active means inhibition above about 75%; tested in HMLE shEcad cells
MC4R ag barr = agonists of human melanocortin 4 receptor (MC4R) beta-arrestin | AID 540308 | U2OS MC4R beta-arrestin complementation, luminescence; percent of melanotan II response, DMSO zero | activation, % at 8.9 µM | 360,000 compounds, 0.98% hits | P32245;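 active means activation above a per-plate cutoff, the mean activation of sample wells on that plate plus 3 SD, cut at about 8% in these data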
ANO1 activ = mouse TMEM16A channel activation, primary screen; 340,000 compounds, 0.3% hits; HEK293 TMEM16A/YFP-H148Q/I152L, iodide quench fluorescence; stronger effect = lower value; Q8BHY3; AID 623877; B-score at 10 µM;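 active means fluorescence-ratio B-score plate-corrected deviation score at least 3 library SD below zero, with starting fluorescence score within 5 deviations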;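 further: channel opened by trigger with iodide after compound preincubation; score built on the fluorescence ratio of max minus min over baseline; more negative score means more quench and so TMEM16A activation or potentiation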
MC4R antagonist = antagonists of human melanocortin 4 receptor (MC4R); inhibition, % at 6.5 µM; 360,000 compounds, 0.48% hits; MC4R-expressing cells, MTII-stimulated cAMP, LANCE TR-FRET; P32245;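 active means inhibition above its plate's cutoff, the mean of tested wells on that plate plus 3 SD, cut at about 29% in these data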;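 further: 0% = Melanotan II alone and 100% = Melanotan II plus saturating MCL0020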
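System: U2OS cells stably expressing human melanocortin 4 receptor (MC4R). Reagent: Melanotan II challenge after compound preincubation. Doses: 6.5 µM. Times: 30-min compound, 1-h challenge, 1-h detection, room temperature. Measured by: TR-FRET with Eu-cAMP and labeled anti-cAMP, 671 nm. Replicates: singlicate.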
* hit, by the source's call; i = inactive; x = not tested or not shown; + = active, no number.

SMILES	TMEM16A inh	Beta cell apopt	CSC inhib	MC4R ag barr	ANO1 activ	MC4R antagonist
COC(=O)c1cc(=O)n(CCc2ccccc2)c(=Nc2ccc(F)cc2)s1	i	10	60	-1	i	12
Cc1ccc(C(=O)NC(=C(Cl)Cl)S(=O)(=O)c2ccc(C)cc2)cc1	i	-12	96*	-3	i	1
CC1(C(=O)Nc2ccc3[nH]ncc3c2)CCN1C(=O)CCc1ccccc1 (stereo unspecified)	x	x	x	0	x	13
CC(C)c1ccc(O)c(NC(=S)NC(=O)c2ccc3c(c2)OCO3)c1	i	5	22	11*	i	-5
Cn1nc(C(=O)Nc2ccc(Br)cc2)cc1C(=O)Nc1ccc(Br)cc1	i	-1	-10	1	i	7
CCCN(Cc1nc2cc(Cl)ccc2c(=O)[nH]1)C(=O)c1ccc(S(=O)(=O)N2CCCC2)cc1	x	2	x	-2	i	16
S=C(NCCSCc1ccc(Cl)c(Cl)c1)Nc1ccccc1	100*	-3	-14	3	i	4
Cc1nn(C(C)C(=O)NC2CCCCCC2)c(=O)c2nn(-c3ccccc3)c(C)c12 (stereo unspecified)	i	7	-20	-3	i	8
CC(C)(C)c1ccc(-c2nnc(SCC(=O)c3ccc4c(c3)OCCO4)o2)cc1	100*	-3	x	-1	i	16
Cc1cccc(OCC(=O)N/N=C\c2cc3c(cc2[N+](=O)[O-])OCO3)c1C	25*	-2	2	1	i	5
Cc1ccc(S(=O)(=O)Nc2ccc(NC(=O)Nc3cccc(C(F)(F)F)c3)cc2)cc1	i	96*	96*	9.2*	i	14
COc1ccccc1NC(=O)C(C)OC(=O)C1CC(=O)N(c2ccc3c(c2)OCCO3)C1 (stereo unspecified)	i	-11	-10	-3	i	10
CCCCN(C(=O)C(C)N1C(=O)c2ccccc2C1=O)c1c(N)n(CC(C)C)c(=O)[nH]c1=O (stereo unspecified)	x	-4	x	-1	i	5
COc1ccc(CSc2ccc(S(=O)(=O)N3CCCC3)cn2)cc1F	x	x	x	-2	x	0
c1ccc(COC2COC3C(OCc4ccccc4)COC23)cc1 (stereo unspecified)	x	x	x	1	i	10
CC(C)Sc1nc2sccc2c(=O)n1-c1ccccc1	i	-6	32	3	i	7
O=C(CNc1ccccc1OC(F)F)N1CCc2ccccc21	i	x	7	8.3*	i	-1
O=C(NC(=S)Nc1ccc(N2CCCCC2)c(Cl)c1)c1cccs1	i	9	81*	-2	i	7
C/C(=N/OCc1ccc(Br)cc1)c1ccccn1	i	-2	12	8.6*	i	-3
CNC(=O)NC(=O)C(C)OC(=O)c1oc2ccccc2c1CSc1ccc(Cl)cc1 (stereo unspecified)	i	-5	104*	3	i	-3
CC(=O)c1ccccc1NC(=O)c1cc(S(=O)(=O)N2CCOCC2)ccc1N1CCCC1	x	-4	x	-3	i	9
CCC1CSC(Nc2ccc(C(=O)/C=C/c3ccc(Oc4ccccc4)cc3)cc2)=N1 (stereo unspecified)	i	56	56	-4	i	7
O=C(Nc1ccc2c(c1)OCO2)c1ccccc1	i	7	1	1	i	10
CC(C)(C)NC(=O)CN1CCC(O)(c2ccc3c(c2)OCO3)CC1	i	-1	-4	-3	-13*	8
COc1ccc(C[C@H]2CN3C(=NC[C@@H]3Cc3ccccc3)N2CCNC(=O)c2ccc(C)c(Br)c2)cc1	i	50	13	23*	i	9
O=C(O)CN1C(=O)/C(=C\c2cc(Br)ccc2OCc2ccc(Cl)cc2)SC1=S	i	-5	98*	1	i	6
COC(=O)Cn1cc(C(=O)OC)cc(Br)c1=O	25*	-6	-8	0	i	-5
COc1ccc(N(C)S(=O)(=O)c2cccc(C(=O)Nc3cccc(C(=O)NC4CC4)c3)c2)cc1	x	-6	x	-1	i	14
CC(C)(C)c1ccc(C(=O)Nc2ccc(C(=O)NCc3cccnc3)cc2)cc1	i	113*	3	0	i	14
CC1=C(C(=O)N(C)C)CC(CC(=O)NC(c2ccccc2)c2ccccc2)C(=O)N1CCC1=CCCCC1 (stereo unspecified)	x	x	x	1	x	3

Source: PubChem (several laboratories)
